Data set [1] has as its system Cynomolgus monkey. The data set can be described thus: In vivo inhibition of 11beta-HSD1 in non-fasting diet-induced obese cynomolgus monkey assessed as decrease in corticosterone excursion in plasma pretreated via oral gavage for 30 mins followed by DHC administration measured up to 60 mins by enzyme immunosorbent assay. The format is functional. To be noted: Macaca fascicularis. The method in brief: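 Cynomolgus monkeys given test compound at a predetermined time before the experiment, chosen from its pharmacokinetics. Substrate DHC (rodent substrate, used in place of cortisone) given afterwards. Blood sampled at various times. Design otherwise similar to the mouse DHC challenge.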

For data set [2], the system named is Cynomolgus monkey. Kind of data set: Toxicity in cynomolgus monkey assessed as HPA axis activation by measuring increase in DHEA level at 10 mg/kg for 7 days. The format is organism-based, Macaca fascicularis. As to conditions: in vivo, 168 h.
The subject of data set [3] is Cynomolgus monkey. The data set can be described thus: Toxicity in cynomolgus monkey assessed as HPA axis activation by measuring increase in cortisol level at 10 mg/kg for 7 days. The format is organism-based, Macaca fascicularis. As to conditions: in vivo, 168 h.
Data set [4] has as its system Cynomolgus monkey. Kind of data set: Toxicity in cynomolgus monkey assessed as HPA axis activation by measuring increase in DHEAS level at 10 mg/kg for 7 days. The format is organism-based, Macaca fascicularis. As to conditions: in vivo, 168 h.

Turning to `O=C(O)CC1(c2ccc(F)cc2)C2CC3CC(C2)CC1C3` (centres undefined), in data set [1], the ED50 is 0.3 mg/kg. The Activity result in data set [2], in data set [3] and in data set [4] was “Toxic” each time.
